{"source": "ChEMBL document CHEMBL1127348", "about": "“3-Amino-5,5-dimethylhexanoic acid. Synthesis, resolution, and effects on carnitine acyltransferases” (J Med Chem, 1994)", "molecules": {"B1": {"name": "Carnitine O-acetyltransferase (Homo sapiens), P43155 (protein)", "chain": "MLAFAARTVVKPLGFLKPFSLMKASSRFKAHQDALPRLPVPPLQQSLDHYLKALQPIVSEEEWAHTKQLVDEFQASGGVGERLQKGLERRARKTENWLSEWWLKTAYLQYRQPVVIYSSPGVMLPKQDFVDLQGQLRFAAKLIEGVLDFKVMIDNETLPVEYLGGKPLCMNQYYQILSSCRVPGPKQDTVSNFSKTKKPPTHITVVHNYQFFELDVYHSDGTPLTADQIFVQLEKIWNSSLQTNKEPVGILTSNHRNSWAKAYNTLIKDKVNRDSVRSIQKSIFTVCLDATMPRVSEDVYRSHVAGQMLHGGGSRLNSGNRWFDKTLQFIVAEDGSCGLVYEHAAAEGPPIVTLLDYVIEYTKKPELVRSPLVPLPMPKKLRFNITPEIKSDIEKAKQNLSIMIQDLDITVMVFHHFGKDFPKSEKLSPDAFIQMALQLAYYRIYGQACATYESASLRMFHLGRTDTIRSASMDSLTFVKAMDDSSVTEHQKVELLRKAVQAHRGYTDRAIRGEAFDRHLLGLKLQAIEDLVSMPDIFMDTSYAIAMHFHLSTSQVPAKTDCVMFFGPVVPDGYGVCYNPMEAHINFSLSAYNSCAETNAARLAHYLEKALLDMRALLQSHPRAKL"}}, "key": {"[1]": {"target": "T1, Carnitine O-palmitoyltransferase 1, liver isoform (Rattus norvegicus) (UniProt P32198)", "T1 sequence (whole entry)": "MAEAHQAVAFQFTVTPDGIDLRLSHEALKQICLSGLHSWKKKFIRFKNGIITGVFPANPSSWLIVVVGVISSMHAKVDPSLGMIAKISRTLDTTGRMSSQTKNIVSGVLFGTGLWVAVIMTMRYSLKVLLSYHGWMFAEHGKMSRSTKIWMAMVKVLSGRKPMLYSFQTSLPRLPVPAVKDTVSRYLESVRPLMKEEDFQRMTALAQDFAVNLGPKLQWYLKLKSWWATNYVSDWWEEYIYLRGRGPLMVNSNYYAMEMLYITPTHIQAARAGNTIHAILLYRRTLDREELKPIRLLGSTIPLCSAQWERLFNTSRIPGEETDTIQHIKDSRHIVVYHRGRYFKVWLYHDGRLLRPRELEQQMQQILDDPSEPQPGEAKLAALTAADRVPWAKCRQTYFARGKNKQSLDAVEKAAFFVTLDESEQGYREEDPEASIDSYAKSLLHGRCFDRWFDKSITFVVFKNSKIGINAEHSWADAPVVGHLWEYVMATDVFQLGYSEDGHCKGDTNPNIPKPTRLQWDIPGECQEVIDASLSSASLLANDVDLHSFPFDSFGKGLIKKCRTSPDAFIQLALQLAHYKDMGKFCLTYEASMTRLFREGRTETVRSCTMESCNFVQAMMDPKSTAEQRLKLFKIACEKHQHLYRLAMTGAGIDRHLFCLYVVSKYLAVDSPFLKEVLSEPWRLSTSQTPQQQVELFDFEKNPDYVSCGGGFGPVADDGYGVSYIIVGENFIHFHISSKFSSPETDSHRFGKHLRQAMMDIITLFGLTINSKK", "assay": "Percent inhibition was measured on rat liver carnitine palmitoyltransferase at 5 uM"}, "[2]": {"target": "T2, Carnitine O-palmitoyltransferase 1, muscle isoform (Rattus norvegicus, UniProt Q63704)", "T2 sequence (Q63704 whole entry)": "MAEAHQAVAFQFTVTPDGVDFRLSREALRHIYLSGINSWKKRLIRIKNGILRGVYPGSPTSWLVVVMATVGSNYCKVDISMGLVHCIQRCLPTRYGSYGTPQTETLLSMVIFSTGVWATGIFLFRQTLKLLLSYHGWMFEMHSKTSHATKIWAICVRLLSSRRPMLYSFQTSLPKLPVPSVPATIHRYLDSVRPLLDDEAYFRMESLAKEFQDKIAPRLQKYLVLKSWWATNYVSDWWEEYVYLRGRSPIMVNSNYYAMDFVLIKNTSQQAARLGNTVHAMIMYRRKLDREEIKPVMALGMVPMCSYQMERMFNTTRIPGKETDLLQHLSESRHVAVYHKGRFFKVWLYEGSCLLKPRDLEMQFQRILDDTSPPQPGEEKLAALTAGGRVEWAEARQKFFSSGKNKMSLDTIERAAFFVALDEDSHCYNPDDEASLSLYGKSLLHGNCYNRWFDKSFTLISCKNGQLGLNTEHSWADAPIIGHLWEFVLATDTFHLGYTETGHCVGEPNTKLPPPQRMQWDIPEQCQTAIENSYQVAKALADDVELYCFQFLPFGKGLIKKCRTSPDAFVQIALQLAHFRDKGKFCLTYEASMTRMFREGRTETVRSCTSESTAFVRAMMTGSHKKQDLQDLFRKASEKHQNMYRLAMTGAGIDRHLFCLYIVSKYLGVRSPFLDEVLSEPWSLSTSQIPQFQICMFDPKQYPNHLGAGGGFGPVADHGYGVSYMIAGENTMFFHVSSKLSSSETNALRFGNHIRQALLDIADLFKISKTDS", "assay": "Tested against neonatal rat cardiac myocyte carnitine palmitoyltransferase 1; no effect"}, "[3]": {"target": "T3, Carnitine O-palmitoyltransferase 2, mitochondrial (Rattus norvegicus, UniProt P18886)", "T3 sequence (P18886 whole entry)": "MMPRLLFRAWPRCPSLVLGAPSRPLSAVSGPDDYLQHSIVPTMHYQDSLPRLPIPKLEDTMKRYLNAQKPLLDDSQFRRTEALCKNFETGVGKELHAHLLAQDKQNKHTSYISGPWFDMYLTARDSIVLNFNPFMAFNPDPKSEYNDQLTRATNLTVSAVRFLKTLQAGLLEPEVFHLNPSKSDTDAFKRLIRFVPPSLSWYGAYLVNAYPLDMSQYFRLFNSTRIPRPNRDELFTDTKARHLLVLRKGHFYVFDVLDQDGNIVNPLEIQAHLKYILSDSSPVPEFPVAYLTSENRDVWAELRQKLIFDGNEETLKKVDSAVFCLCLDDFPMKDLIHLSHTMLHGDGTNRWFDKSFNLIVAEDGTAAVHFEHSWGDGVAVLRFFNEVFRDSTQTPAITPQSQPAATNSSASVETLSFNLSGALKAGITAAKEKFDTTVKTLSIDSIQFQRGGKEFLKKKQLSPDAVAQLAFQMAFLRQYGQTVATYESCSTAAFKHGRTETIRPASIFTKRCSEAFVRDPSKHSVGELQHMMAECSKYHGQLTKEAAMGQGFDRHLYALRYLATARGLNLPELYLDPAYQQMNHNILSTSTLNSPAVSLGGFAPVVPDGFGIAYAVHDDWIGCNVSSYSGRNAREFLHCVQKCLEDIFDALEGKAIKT", "assay": "Tested against neonatal rat cardiac myocyte carnitine palmitoyltransferase 2"}, "[4]": {"target": "T2, Carnitine O-palmitoyltransferase 1, muscle isoform", "assay": "Tested against neonatal rat cardiac myocyte carnitine palmitoyltransferase 1"}, "[5]": {"substrate": "C[N+](C)(C)CC(N)CC(=O)[O-]", "assay": "(§1) Kinetic constants tested against pigeon breast carnitine acyltransferase", "conditions": "Columba livia; call rule not given here", "how_it_was_run": "(§2)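 Purified pigeon breast CAT, 25 °C, 1 mL. Reverse: 100 mM MOPS, 5 mM EDTA, 0.25 mM CoASH; started with varying D,L-acetylcarnitine; read at 232 nm. Inhibitor at 0, 5.00 or 10.00 mM final; points mean of 2–5 determinations; nonlinear regression fit.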"}, "[6]": {"substrate": "C[N+](C)(C)C[C@H](O)CC(=O)[O-]", "assay": "as §1", "conditions": "Columba livia", "how_it_was_run": "as §2"}}}
{"molecule": "CC(=O)NC(CC(=O)[O-])C[N+](C)(C)C", "note": "(configuration not stated)", "values": [{"measurement": "inhibition", "setting": "[1]", "result": 15, "unit": "%"}]}
{"molecule": "CC(C)(C)CC(N)CC(=O)O", "note": "(configuration not stated)", "values": [{"measurement": "Ki", "setting": "[2]", "result": "Not Active"}, {"measurement": "Ki", "setting": "[3]", "result": 20, "unit": "mM"}]}
{"molecule": "C[N+](C)(C)CC(N)CC(=O)[O-]", "note": "(configuration not stated)", "values": [{"measurement": "inhibition", "setting": "[1]", "result": 64, "unit": "%"}]}
{"molecule": "CC(C)(C)C[C@H](O)CC(=O)O", "values": [{"measurement": "Ki", "setting": "[3]", "result": 2.2, "unit": "mM"}]}
{"molecule": "CC(C)(C)CC(O)CC(=O)O", "note": "(configuration not stated)", "values": [{"measurement": "Ki", "setting": "[4]", "result": 3.6, "unit": "mM"}, {"measurement": "Ki", "setting": "[3]", "result": 2.8, "unit": "mM"}]}
{"molecule": "CC(C)(C)C[C@@H](O)CC(=O)O", "values": [{"measurement": "Ki", "setting": "[3]", "result": 6.7, "unit": "mM"}]}
{"molecule": "C[N+](C)(C)C[C@H](O)CC(=O)[O-]", "note": "[LEVOCARNITINE]", "values": [{"measurement": "Ki", "setting": "[4]", "result": 0.1, "unit": "mM"}, {"measurement": "Ki", "setting": "[3]", "result": 0.1, "unit": "mM"}]}
{"molecule": "B1", "values": [{"measurement": "Km", "setting": "[5]", "result": 3800, "unit": "µM"}, {"measurement": "Km", "setting": "[6]", "result": 300, "unit": "µM"}]}
